# Sampled rows, rich in hits. Any-hit rate of the full collection: about 3.7%.
# KCNK3 block: human KCNK3 channel inhibition, primary screen | CHO-KCNK3 thallium flux, FluxOR fluorescence; stronger effect = lower value | B-score at 10 µM | 340,000 compounds, 0.84% hits | AID 602410;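 active = B-score under library mean minus 4 SD, starting fluorescence ratio at most library mean plus 5 SD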;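 note: more negative B-score means stronger inhibition of thallium flux through KCNK3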
# hERG rescue: shields human hERG channel from block by proarrhythmic agents. activation (rescue from dofetilide block), less the hit threshold, % at 10 µM. Q12809. AID 1511. 310,000 compounds, 0.51% hits. CHO-hERG, FluxOR thallium flux, dofetilide IC70 present;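 active = activation above the mean of controls blocked by dofetilide plus 5 SD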;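 note: thallium influx through hERG after potassium depolarization seen as dye fluorescence rise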
# Target sequence (Q12809 whole entry, looked up): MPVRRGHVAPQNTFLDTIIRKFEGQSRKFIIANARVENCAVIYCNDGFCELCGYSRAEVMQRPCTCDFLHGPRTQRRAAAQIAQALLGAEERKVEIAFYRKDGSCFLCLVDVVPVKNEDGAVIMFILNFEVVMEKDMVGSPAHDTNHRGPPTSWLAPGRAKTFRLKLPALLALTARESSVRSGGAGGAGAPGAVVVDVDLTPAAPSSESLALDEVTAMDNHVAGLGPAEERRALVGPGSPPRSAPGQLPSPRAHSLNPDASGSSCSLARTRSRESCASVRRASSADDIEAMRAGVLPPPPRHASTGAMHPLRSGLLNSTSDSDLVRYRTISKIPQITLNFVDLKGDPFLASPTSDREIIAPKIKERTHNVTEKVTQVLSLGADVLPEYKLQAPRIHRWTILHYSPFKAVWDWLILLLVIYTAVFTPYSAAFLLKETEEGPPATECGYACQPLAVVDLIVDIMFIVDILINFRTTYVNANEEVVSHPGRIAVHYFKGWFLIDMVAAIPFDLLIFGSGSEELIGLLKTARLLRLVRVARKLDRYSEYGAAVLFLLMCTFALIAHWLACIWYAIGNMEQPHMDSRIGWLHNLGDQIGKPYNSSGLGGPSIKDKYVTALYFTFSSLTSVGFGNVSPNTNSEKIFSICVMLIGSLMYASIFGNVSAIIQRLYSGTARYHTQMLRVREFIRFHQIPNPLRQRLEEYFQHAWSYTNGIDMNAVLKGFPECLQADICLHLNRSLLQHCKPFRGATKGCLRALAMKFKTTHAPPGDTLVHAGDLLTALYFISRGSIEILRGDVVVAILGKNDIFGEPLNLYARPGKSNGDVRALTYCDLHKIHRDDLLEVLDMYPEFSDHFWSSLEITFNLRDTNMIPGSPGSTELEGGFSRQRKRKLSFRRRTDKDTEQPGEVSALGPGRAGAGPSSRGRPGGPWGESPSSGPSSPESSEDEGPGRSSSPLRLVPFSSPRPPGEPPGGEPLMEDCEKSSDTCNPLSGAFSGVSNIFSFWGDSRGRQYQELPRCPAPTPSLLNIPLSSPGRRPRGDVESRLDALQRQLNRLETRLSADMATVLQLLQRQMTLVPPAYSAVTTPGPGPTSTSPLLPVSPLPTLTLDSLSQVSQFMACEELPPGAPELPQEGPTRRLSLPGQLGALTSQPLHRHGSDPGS
# Kir21 inh: blocks the mouse Kir2.1 inward-rectifier potassium channel. HEK293-Kir2.1, FluxOR thallium flux fluorescence; stronger effect = lower value. P35561. B-score at 10 µM. 310,000 compounds, 0.85% hits;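 active = fluorescence ratio B-score at or below minus 3 SD of library scores, with starting-brightness B-score within 2 SD, cut at about -4.2 in these data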;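 note: channel flux triggered by added potassium and thallium sulfate stimulus; B-score of peak minus minimum fluorescence over baseline after thallium stimulus; more negative B-score means stronger Kir2.1 block with less thallium influx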
# KCNQ1 pot: potentiators or activators of human KCNQ1 potassium channel; CHO-K1 KCNQ1, thallium flux FluxOR fluorescence; stronger effect = higher value; B-score at 10 µM; AID 2648; P51787; 310,000 compounds, 0.35% hits;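 active = fluorescence ratio B-score, a plate-corrected score, at least three library SD, with initial intensity B-score within 5 SD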
#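 Test system: CHO-K1 cells stably expressing KCNQ1 / Medium: assay buffer / Also added: depolarizing K+/Tl+ stimulus, K2SO4 and Tl2SO4 each 12.5 mM in 5x stock / Incubation: 90 min dye loading and 20 min compound exposure, both at room temperature / Signal: thallium influx via FluxOR fluorescence, kinetic imaging / Evaluation: B score of baseline-normalized fluorescence ratio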
# KCNQ1 block: blocks the human KCNQ1 potassium channel; AID 2642; CHO-K1 KCNQ1, FluxOR thallium flux fluorescence; stronger effect = higher value; 310,000 compounds, 1.3% hits; B-score at 10 µM;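 active = compounds whose thallium flux B-score, printed positive for inhibition, exceeds three library SD while starting fluorescence stays within three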;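 note: channel opened by potassium depolarization with thallium stimulus after 20 min compound exposure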
# KCNK9 block: human KCNK9 channel inhibition; Q9NPC2; HEK293 KCNK9, FluxOR thallium flux fluorescence; stronger effect = lower value; B-score at 10 µM; 310,000 compounds, 1.2% hits;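 active = ratio B-score over 3 SD below the library mean, with starting fluorescence within 5 SD of its mean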;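 note: negative B-score means less thallium flux so channel inhibition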
# KCNK9 inh conf: human KCNK9 inhibitor confirmation. 4,900 compounds, 43% hits. shares compounds with KCNK9 block. HEK293 KCNK9 cells, FluxOR thallium flux fluorescence. inhibition, % at 10 µM. AID 492992;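 active = thallium signal inhibited by more than 5 SD of the compound-free buffer control wells, on both duplicate plates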;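 note: 0% = assay buffer control wells without compound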
# Kir21 sel: tests whether KCNK9 modulators also affect mouse Kir2.1. shares compounds with KCNK9 block. Kir2.1 cells, FluxOR thallium flux fluorescence. inhibition, % at 10 µM. 4,900 compounds, 4% hits. AID 492993;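 active = thallium signal drop more than 5 SD beyond the mean of the no-compound control wells, seen in both duplicate plates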;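 note: signal is fluorescence rise after thallium addition divided by baseline fluorescence; plate controls were assay buffer only for no effect and full block by chlorpromazine control for full effect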
# KCNK9 uninduced: second counter-screen for KCNK9 modulators: effect in non-induced cells. shares compounds with KCNK9 block. non-induced KCNK9-HEK293, FluxOR thallium flux. inhibition, % at 10 µM. 4,900 compounds, 40% hits. AID 492997;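 active = thallium signal drop beyond 5 SD of the untreated control mean, on both duplicate plates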;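 note: plate controls were buffer only IC0 wells for no effect and SID17386958 at its maximal inhibitory level for full effect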
# Numbers without * were called inactive; i = inactive; nt = no result given.
SMILES,KCNK3 block,hERG rescue,Kir21 inh,KCNQ1 pot,KCNQ1 block,KCNK9 block,KCNK9 inh conf,Kir21 sel,KCNK9 uninduced
Cc1ccc(C(=O)Nc2ccccc2C(=O)O)cc1S(=O)(=O)Nc1ccc(Br)cc1,i,-15,0.57,i,6*,i,i,i,i
Cc1ccnc(NC(=O)C2CCN(S(=O)(=O)c3ccc(C)c(C)c3)CC2)c1,i,-14,0.23,i,i,i,nt,nt,nt
CC(OC(=O)c1cc(=O)[nH]c2ccccc12)c1ccccc1 (centres undefined),i,-4,-0.58,i,i,i,nt,nt,nt
c1ccc2[nH]c(NCc3ccc4c(c3)OCO4)nc2c1,i,-5,0.47,i,i,i,nt,nt,nt
Cc1ccc(-n2c(=O)c3sccc3n(CC(=O)N3CCCC3)c2=O)cc1,i,-2,-0.32,i,i,i,nt,nt,nt
CCCN(CCC)S(=O)(=O)c1ccc(C(=O)N2CCCc3ccccc32)cc1,i,-14,1.2,i,i,i,i,i,i
CC1=NOC(=O)/C1=C\c1ccc(-c2cc(Cl)ccc2Cl)o1,i,-3,-0.07,i,i,i,i,i,i
CNc1nnc(CSc2nc3ccccc3s2)s1,i,-10,-0.23,i,i,i,nt,nt,nt
O=C(c1cc([N+](=O)[O-])ccc1Cl)N1c2ccccc2Sc2ccccc21,i,-12,-0.73,i,i,-12*,61%*,i,45%*
COc1ccc(C(c2nnnn2Cc2cccs2)N2CCN(c3ccccc3F)CC2)cc1 (centres undefined),i,-5,-1.1,i,i,-12*,28%*,i,38%*
Cc1cc(C)nc(/N=c2/ssnc2Cl)c1,i,-9,-0.19,i,i,i,i,i,i
Oc1ccc(C[C@H]2CNC(=S)N2CC2CCCN2C[C@H](Cc2ccccc2)N2C[C@H](Cc3ccc(O)cc3)N(CCc3ccccc3)C2=S)cc1 (some centres undefined),i,nt,nt,nt,nt,nt,nt,nt,nt
CNc1nc(N)c(C(=O)C23CC4CC(CC(C4)C2)C3)s1,i,-9,0.26,i,i,i,nt,nt,nt
Cc1cc(C)n(-c2nc3ccccc3nc2N2CCCCCC2)n1,i,-7,-2,i,i,-9.9*,33%*,i,40%*
O=S1(=O)N(Cc2ccccc2F)CCCN1Cc1c(F)cccc1Cl,i,-5,-0.06,i,i,-14*,68%*,i,34%*
Nc1nc(Nc2cccc(C(F)(F)F)c2)nc(C(F)(F)F)n1,i,-6,2,i,i,-9.3*,40%*,i,i
CCn1c(SCc2ccccc2Cl)nc2nc3c(cc2c1=O)CCCC3,i,-12,1,i,i,i,i,i,i
CCOC(=O)N1CCC(n2c(SCC(=O)NCCC3=CCCCC3)nc3ccccc3c2=O)CC1,i,-21,1.8,i,i,i,i,i,i
COc1ccc(-n2nnnc2SCC(=O)Nc2c(C)n[nH]c2C)cc1,i,nt,nt,nt,nt,nt,nt,nt,nt
COc1ccc(CNC(=O)CN(c2cc(C)cc(C)c2)S(=O)(=O)c2c(C)noc2C)cc1,i,-6,-2,i,i,-8.6*,i,i,i
COc1ccccc1/C=C/C=N/N1CCN(Cc2ccccc2)CC1,i,-8,0.87,i,i,i,i,i,i
COc1ccc(C(=O)COc2cccc(NC(=O)c3ccco3)c2)cc1,i,-15,0.76,i,i,i,nt,nt,nt
Cc1[nH]n2c(=O)cc(C(C)C)nc2c1-c1ccccc1,i,-3,-0.85,i,i,i,nt,nt,nt
O=C(c1ccccc1)c1ccc(OCCOCCN2CCN(Cc3ccccc3)CC2)cc1,i,-25,-1.9,i,i,i,i,i,i
